What was measured:
[1] = Permeability of compound in 5% DMSO after 7 hrs by PAMPA; assay type: ADME; settings: read-out: permeability
Histamine H3 receptor [2] = target: T1, Histamine H3 receptor (Homo sapiens, UniProt Q9Y5N1); assay: Displacement of [3H]Nalpha-methylhistamine from recombinant human histamine H3 receptor after 60 mins by scintillation counting method
Histamine H3 receptor [3] = target: T1, Histamine H3 receptor; assay: Agonist activity at human H3 receptor expressed in CHOK1 cells incubated for 10 mins by HTRF assay; assay type: cell-based
Histamine H3 receptor [4] = target: T1, Histamine H3 receptor; assay: Antagonist activity at human H3 receptor expressed in CHOK1 cells incubated for 10 mins by HTRF assay; assay type: cell-based
[5] = target: Bromodomain-containing protein 2 (Homo sapiens, UniProt P25440); assay: Inhibition of BRD2 (unknown origin) by TR-FRET assay
[6] = target: Bromodomain-containing protein 3 (Homo sapiens, UniProt Q15059); assay: Inhibition of BRD3 (unknown origin) by TR-FRET assay
[7] = target: T2, Bromodomain-containing protein 4 (Homo sapiens, UniProt O60885); assay: Inhibition of BRD4 (unknown origin) by TR-FRET assay
[8] = target: T2, Bromodomain-containing protein 4; assay: Inhibition of BRD4 in human […] cells transfected with HPV-E2 assessed as transrepression of HPV-long control region by luciferase reporter assay; assay type: cell-based
[9] = Ratio of drug concentration in unbound HEK293 cell to media; assay type: ADME; settings: human
Summary of the method: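 In HEK293 cells, Kpuu combines compound binding (fu,HEK) with intracellular accumulation (Kp, cell-to-media concentration ratio). Values are the geometric mean of at least two duplicate runs.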

[10] = target: T2, Bromodomain-containing protein 4; assay: Inhibition of BRD4 in human MX1 cells assessed as decrease in cell proliferation after 3 days by Celltiter-Glo assay relative to parent compound; assay type: cell-based
Summary of the method: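 MX-1 breast cancer cells were treated for a 3-day proliferation assay and read out by CellTiter-Glo. Each EC50 is the geometric mean of at least two duplicate runs. The fold change is the ratio of the result to that of (+)-JQ1.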

[11] = target: T2, Bromodomain-containing protein 4; assay: Inhibition of BRD4 in luciferase expressing human […] cells transfected with HPV-E2 assessed as transrepression of HPV-long control region by luciferase reporter assay relative to parent compound
Summary of the method: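 In-cell target engagement was read in an engineered H1299-derived luciferase reporter system. Each EC50 is the geometric mean of at least two duplicate runs. The fold change is the ratio to (+)-JQ1.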

Chain of Bromodomain-containing protein 2 (P25440 whole entry): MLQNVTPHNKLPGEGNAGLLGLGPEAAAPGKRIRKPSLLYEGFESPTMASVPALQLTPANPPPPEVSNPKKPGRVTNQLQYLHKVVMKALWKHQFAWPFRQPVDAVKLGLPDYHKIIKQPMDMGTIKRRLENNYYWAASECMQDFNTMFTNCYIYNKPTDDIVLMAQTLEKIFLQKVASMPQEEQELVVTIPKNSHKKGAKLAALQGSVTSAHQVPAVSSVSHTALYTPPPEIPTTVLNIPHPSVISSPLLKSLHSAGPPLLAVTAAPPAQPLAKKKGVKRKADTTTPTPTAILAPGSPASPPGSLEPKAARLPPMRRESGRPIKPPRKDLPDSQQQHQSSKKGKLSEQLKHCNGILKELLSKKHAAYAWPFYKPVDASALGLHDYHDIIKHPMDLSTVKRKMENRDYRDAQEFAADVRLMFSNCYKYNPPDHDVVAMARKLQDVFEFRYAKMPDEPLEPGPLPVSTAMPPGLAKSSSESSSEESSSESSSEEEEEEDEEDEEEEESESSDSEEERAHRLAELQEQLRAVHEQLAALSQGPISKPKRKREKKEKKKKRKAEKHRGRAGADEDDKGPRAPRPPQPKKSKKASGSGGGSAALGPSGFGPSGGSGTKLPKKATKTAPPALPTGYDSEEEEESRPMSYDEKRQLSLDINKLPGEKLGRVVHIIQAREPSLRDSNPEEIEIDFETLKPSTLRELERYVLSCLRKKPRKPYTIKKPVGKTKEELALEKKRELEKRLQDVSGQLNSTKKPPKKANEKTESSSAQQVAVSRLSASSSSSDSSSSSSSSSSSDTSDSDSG
Chain of Bromodomain-containing protein 3 (Q15059 whole entry): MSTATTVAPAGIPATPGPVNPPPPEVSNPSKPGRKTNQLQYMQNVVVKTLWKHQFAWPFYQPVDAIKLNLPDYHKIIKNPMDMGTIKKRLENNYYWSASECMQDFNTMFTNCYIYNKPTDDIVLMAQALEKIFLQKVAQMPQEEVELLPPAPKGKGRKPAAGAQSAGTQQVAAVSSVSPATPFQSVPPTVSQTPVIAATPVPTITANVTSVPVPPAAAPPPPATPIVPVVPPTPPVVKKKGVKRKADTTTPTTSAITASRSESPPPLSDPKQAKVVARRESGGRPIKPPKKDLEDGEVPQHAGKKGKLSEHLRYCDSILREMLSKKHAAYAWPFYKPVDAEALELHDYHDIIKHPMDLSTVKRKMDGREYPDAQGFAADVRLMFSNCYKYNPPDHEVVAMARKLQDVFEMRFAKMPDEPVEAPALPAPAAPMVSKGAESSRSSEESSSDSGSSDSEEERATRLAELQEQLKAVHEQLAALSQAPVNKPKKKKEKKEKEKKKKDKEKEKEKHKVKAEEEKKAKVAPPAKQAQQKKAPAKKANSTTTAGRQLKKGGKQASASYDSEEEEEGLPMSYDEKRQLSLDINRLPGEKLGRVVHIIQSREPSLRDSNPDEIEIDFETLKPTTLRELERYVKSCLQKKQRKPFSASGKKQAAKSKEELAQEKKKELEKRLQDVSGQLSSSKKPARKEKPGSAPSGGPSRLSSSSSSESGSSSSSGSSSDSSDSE
T1 sequence (Q9Y5N1 whole entry): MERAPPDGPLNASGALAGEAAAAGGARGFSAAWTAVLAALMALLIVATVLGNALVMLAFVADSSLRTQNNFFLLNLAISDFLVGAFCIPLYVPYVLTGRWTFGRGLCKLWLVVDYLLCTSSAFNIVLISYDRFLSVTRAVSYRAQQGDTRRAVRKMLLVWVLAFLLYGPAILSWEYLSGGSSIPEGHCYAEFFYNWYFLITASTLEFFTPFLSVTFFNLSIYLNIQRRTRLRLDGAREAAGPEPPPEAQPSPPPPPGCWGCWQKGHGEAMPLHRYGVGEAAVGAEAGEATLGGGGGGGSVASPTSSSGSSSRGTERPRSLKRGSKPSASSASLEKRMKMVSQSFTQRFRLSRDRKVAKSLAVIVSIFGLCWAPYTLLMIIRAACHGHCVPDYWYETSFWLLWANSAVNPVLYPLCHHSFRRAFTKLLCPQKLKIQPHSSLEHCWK

| Compound | Papp at 7 h [1] [×10⁻⁶ cm/s] | Ki (Histamine H3 receptor [2]) [nM] | EC50 (Histamine H3 receptor [3]) [nM] | IC50 (Histamine H3 receptor [4]) [nM] | IC50 [5] [nM] | IC50 [6] [nM] | IC50 [7] [nM] | EC50 [8] [nM] | Ratio [9] | fold change (FC) [10] | fold change (FC) [11] |
| --- | --- | --- | --- | --- | --- | --- | --- | --- | --- | --- | --- |
| Cc1nn(CCOCCOCCNC(=O)C2C(C(=O)O)C(C(=O)O)C2C(=O)O)cc1-c1ccc2cc(CCN3CCC[C@H]3C)ccc2n1 (stereo partly specified) | 0.0131 | 25.4 | > 3000 | 150 |  |  |  |  |  |  |  |
| Cc1nn(CCOCCOCCNC(=O)CCCCCC2(C)C(/C=C/C=C/C=C3/N(CCCS(=O)(=O)O)c4ccc(S(=O)(=O)O)cc4C3(C)C)=[N+](CCCS(=O)(=O)[O-])c3ccc(S(=O)(=O)O)cc32)cc1-c1ccc2cc(CCN3CCC[C@H]3C)ccc2n1 (stereo partly specified) | 0.284 | 1.9 | 88 | 13 |  |  |  |  |  |  |  |
| Cc1sc2c(c1C)C(c1ccc(Cl)cc1)=N[C@@H](CC(=O)NCCOCCOCCNC(=O)CCCCCC1(C)C(/C=C/C=C/C=C3/N(CCCS(=O)(=O)O)c4ccc(S(=O)(=O)O)cc4C3(C)C)=[N+](CCCS(=O)(=O)[O-])c3ccc(S(=O)(=O)O)cc31)c1nnc(C)n1-2 (stereo partly specified) |  |  |  |  | > 45000 | > 20500 | 9110 | > 10000 | 0.0064 | > 50 | > 50 |
| Cc1sc2c(c1C)C(c1ccc(Cl)cc1)=N[C@@H](CC(=O)NCCOCCOCCNC(=O)CS(=O)(=O)O)c1nnc(C)n1-2 |  |  |  |  | 78 | 78 | > 10000 | > 10000 | 0.0219 | > 50 | > 50 |
| Cc1nn(CCOCCOCCNC(=O)OC(C)(C)C)cc1-c1ccc2cc(CCN3CCC[C@H]3C)ccc2n1 | 0.873 | 1.5 | > 3000 | 41 |  |  |  |  |  |  |  |
| Cc1sc2c(c1C)C(c1ccc(Cl)cc1)=N[C@@H](CC(=O)NCCOCCOCCNC(=O)OC(C)(C)C)c1nnc(C)n1-2 | 6.22 |  |  |  | 35 | 42 | 526 | 718 | 0.168 | 3.65 | 11.2 |
| Cc1sc2c(c1C)C(c1ccc(Cl)cc1)=N[C@@H](CC(=O)NCCOCCOCCN)c1nnc(C)n1-2 | 0.0146 |  |  |  | 16 | 7 | 2480 | 8490 | 0.0695 | 17.2 | > 50 |
| Cc1sc2c(c1C)C(c1ccc(Cl)cc1)=N[C@@H](CC(=O)NCCOCCOCCNC(=O)C1C(C(=O)O)C(C(=O)O)C1C(=O)O)c1nnc(C)n1-2 (stereo partly specified) |  |  |  |  | 997 | 456 | > 10000 | > 10000 | 0.0359 | > 50 | > 50 |
| Cc1nn(CCOCCOCCN)cc1-c1ccc2cc(CCN3CCC[C@H]3C)ccc2n1 | 0.0246 | 0.7 | > 3000 | 1 |  |  |  |  |  |  |  |
| Cc1nn(CCOCCOCCNC(=O)CS(=O)(=O)O)cc1-c1ccc2cc(CCN3CCC[C@H]3C)ccc2n1 |  | 5.6 | > 3000 | 45 |  |  |  |  |  |  |  |

— ChEMBL document CHEMBL4311931, “Controlling cellular distribution of drugs with permeability modifying moieties” (Medchemcomm, 2019)
